In brackets after ≈: the same amount, converted by molar mass.
Assays:
Format in all cases: functional
Candida parapsilosis = experiment: Antifungal activity against Candida parapsilosis 22019 after 24 hrs by serial dilution method; conditions: Lodderomyces parapsilosis, 22019, 24 h
In short: (§1)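 MIC by broth serial dilution per NCCLS/CLSI (M27-A3 yeasts, M38-A2 filamentous) in 96-well plates; ATCC strains plus clinical isolates; C. parapsilosis 22019 run as quality-control strain in every assay. Compounds dissolved in DMSO, serially diluted in growth medium; incubation 35 °C; MIC read at 24 h (Candida), 48 h (A. fumigatus), 72 h (C. neoformans).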

Aspergillus fumigatus = experiment: Antifungal activity against Aspergillus fumigatus 7544 after 48 hrs by serial dilution method; conditions: Aspergillus fumigatus, 7544, 48 h; in short: as §1
Cryptococcus neoformans = experiment: Antifungal activity against Cryptococcus neoformans 32609 after 72 hrs by serial dilution method; conditions: Cryptococcus neoformans, 32609, 72 h; in short: as §1
Candida albicans [1] = experiment: Antifungal activity against Candida albicans Y0109 after 24 hrs by serial dilution method; conditions: Y0109, 24 h; in short: as §1
Candida albicans [2] = experiment: Antifungal activity against Candida albicans SC5314 after 24 hrs by serial dilution method; conditions: SC5314, 24 h; in short: as §1
Nakaseomyces glabratus = experiment: Antifungal activity against Candida glabrata 537 after 24 hrs by serial dilution method; conditions: Nakaseomyces glabratus, 537, 24 h; in short: as §1

Structure (SMILES)	MIC (Candida parapsilosis)	MIC (Aspergillus fumigatus)	MIC (Cryptococcus neoformans)	MIC (Candida albicans [1])	MIC (Candida albicans [2])	MIC (Nakaseomyces glabratus)
COc1ccc(-c2cc3c(s2)C(=O)N([C@H](C)[C@](O)(Cn2cncn2)c2ccc(F)cc2F)C3)cc1	0.0625 µg/mL (≈ 0.126 µM)	4 µg/mL (≈ 8.06 µM)	0.0625 µg/mL (≈ 0.126 µM)	0.0156 µg/mL (≈ 0.0314 µM)	0.0156 µg/mL (≈ 0.0314 µM)	0.0625 µg/mL (≈ 0.126 µM)
C[C@@H](N1Cc2cc(-c3cccc(C#N)c3)sc2C1=O)[C@](O)(Cn1cncn1)c1ccc(F)cc1F	0.125 µg/mL (≈ 0.254 µM)	4 µg/mL (≈ 8.14 µM)	0.125 µg/mL (≈ 0.254 µM)	0.0625 µg/mL (≈ 0.127 µM)	0.0625 µg/mL (≈ 0.127 µM)	0.125 µg/mL (≈ 0.254 µM)
C[C@@H](N1Cc2cc(-c3cccc(Cl)c3)sc2C1=O)[C@](O)(Cn1cncn1)c1ccc(F)cc1F	0.0625 µg/mL (≈ 0.125 µM)	8 µg/mL (≈ 16 µM)	0.125 µg/mL (≈ 0.25 µM)	0.0625 µg/mL (≈ 0.125 µM)	0.0156 µg/mL (≈ 0.0311 µM)	0.125 µg/mL (≈ 0.25 µM)
C[C@@H](N1Cc2cc(-c3ccc(C#N)nc3)sc2C1=O)[C@](O)(Cn1cncn1)c1ccc(F)cc1F	0.125 µg/mL (≈ 0.254 µM)	8 µg/mL (≈ 16.2 µM)	0.125 µg/mL (≈ 0.254 µM)	0.0312 µg/mL (≈ 0.0635 µM)	0.125 µg/mL (≈ 0.254 µM)	0.5 µg/mL (≈ 1.02 µM)
C[C@@H](N1Cc2cc(-c3cncnc3)sc2C1=O)[C@](O)(Cn1cncn1)c1ccc(F)cc1F	0.0625 µg/mL (≈ 0.133 µM)	4 µg/mL (≈ 8.54 µM)	0.0312 µg/mL (≈ 0.0667 µM)	0.0156 µg/mL (≈ 0.0333 µM)	0.0312 µg/mL (≈ 0.0667 µM)	0.125 µg/mL (≈ 0.267 µM)
C[C@@H](N1Cc2cc(-c3ccc(F)nc3)sc2C1=O)[C@](O)(Cn1cncn1)c1ccc(F)cc1F	0.25 µg/mL (≈ 0.515 µM)	8 µg/mL (≈ 16.5 µM)	0.25 µg/mL (≈ 0.515 µM)	0.25 µg/mL (≈ 0.515 µM)	0.125 µg/mL (≈ 0.257 µM)	1 µg/mL (≈ 2.06 µM)
C[C@@H](N1CCc2sc(-c3ccncc3)cc2C1)[C@](O)(Cn1cncn1)c1ccc(F)cc1F	0.5 µg/mL (≈ 1.07 µM)	> 32 µg/mL	0.5 µg/mL (≈ 1.07 µM)	0.5 µg/mL (≈ 1.07 µM)	0.25 µg/mL (≈ 0.535 µM)	4 µg/mL (≈ 8.56 µM)
Cc1ccc(-c2cc3c(s2)C(=O)N([C@H](C)[C@](O)(Cn2cncn2)c2ccc(F)cc2F)C3)cc1	0.0625 µg/mL (≈ 0.13 µM)	4 µg/mL (≈ 8.32 µM)	0.0625 µg/mL (≈ 0.13 µM)	0.0312 µg/mL (≈ 0.065 µM)	0.0312 µg/mL (≈ 0.065 µM)	0.0625 µg/mL (≈ 0.13 µM)
C[C@@H](N1CCc2nc(-c3cncnc3)sc2C1)[C@](O)(Cn1cncn1)c1ccc(F)cc1F	0.0625 µg/mL (≈ 0.133 µM)	2 µg/mL (≈ 4.26 µM)	0.0625 µg/mL (≈ 0.133 µM)	0.0625 µg/mL (≈ 0.133 µM)	0.0312 µg/mL (≈ 0.0666 µM)	0.0625 µg/mL (≈ 0.133 µM)
C[C@@H](N1Cc2cc(-c3ccc(C#N)cc3)sc2C1=O)[C@](O)(Cn1cncn1)c1ccc(F)cc1F	0.0156 µg/mL (≈ 0.0317 µM)	4 µg/mL (≈ 8.14 µM)	0.0156 µg/mL (≈ 0.0317 µM)	0.0156 µg/mL (≈ 0.0317 µM)	0.0156 µg/mL (≈ 0.0317 µM)	0.125 µg/mL (≈ 0.254 µM)
C[C@@H](N1Cc2cc(-c3cncc(F)c3)sc2C1=O)[C@](O)(Cn1cncn1)c1ccc(F)cc1F	0.0312 µg/mL (≈ 0.0644 µM)	4 µg/mL (≈ 8.24 µM)	0.0312 µg/mL (≈ 0.0644 µM)	0.0312 µg/mL (≈ 0.0644 µM)	0.0312 µg/mL (≈ 0.0644 µM)	0.25 µg/mL (≈ 0.515 µM)
OC(Cn1cncn1)(Cn1cncn1)c1ccc(F)cc1F [FLUCONAZOLE]	1 µg/mL (≈ 3.27 µM)	> 64 µg/mL	4 µg/mL (≈ 13.1 µM)	0.25 µg/mL (≈ 0.816 µM)	0.25 µg/mL (≈ 0.816 µM)	1 µg/mL (≈ 3.27 µM)
C[C@@H](N1Cc2cc(-c3ccccc3)sc2C1=O)[C@](O)(Cn1cncn1)c1ccc(F)cc1F	0.0625 µg/mL (≈ 0.134 µM)	8 µg/mL (≈ 17.1 µM)	0.0625 µg/mL (≈ 0.134 µM)	0.0312 µg/mL (≈ 0.067 µM)	0.0156 µg/mL (≈ 0.0334 µM)	0.125 µg/mL (≈ 0.268 µM)
C[C@@H](N1Cc2sc(-c3ccncc3)cc2C1=O)[C@](O)(Cn1cncn1)c1ccc(F)cc1F	0.0312 µg/mL (≈ 0.0668 µM)	> 64 µg/mL	0.0156 µg/mL (≈ 0.0334 µM)	0.0156 µg/mL (≈ 0.0334 µM)	0.0156 µg/mL (≈ 0.0334 µM)	0.0625 µg/mL (≈ 0.134 µM)
C[C@@H](N1Cc2sc(-c3ccc(C#N)nc3)cc2C1=O)[C@](O)(Cn1cncn1)c1ccc(F)cc1F	0.0156 µg/mL (≈ 0.0317 µM)	32 µg/mL (≈ 65 µM)	0.0156 µg/mL (≈ 0.0317 µM)	0.0156 µg/mL (≈ 0.0317 µM)	0.0156 µg/mL (≈ 0.0317 µM)	0.0625 µg/mL (≈ 0.127 µM)
COc1ncc(-c2cc3c(s2)CN([C@H](C)[C@](O)(Cn2cncn2)c2ccc(F)cc2F)C3=O)cn1	0.0156 µg/mL (≈ 0.0313 µM)	16 µg/mL (≈ 32.1 µM)	0.0156 µg/mL (≈ 0.0313 µM)	0.0156 µg/mL (≈ 0.0313 µM)	0.0156 µg/mL (≈ 0.0313 µM)	0.0156 µg/mL (≈ 0.0313 µM)
COc1ccc(-c2cc3c(s2)CN([C@H](C)[C@](O)(Cn2cncn2)c2ccc(F)cc2F)C3=O)cn1	0.0156 µg/mL (≈ 0.0314 µM)	64 µg/mL (≈ 129 µM)	0.0156 µg/mL (≈ 0.0314 µM)	0.0156 µg/mL (≈ 0.0314 µM)	0.0156 µg/mL (≈ 0.0314 µM)	0.0156 µg/mL (≈ 0.0314 µM)
C[C@@H](N1Cc2sc(Br)cc2C1=O)[C@](O)(Cn1cncn1)c1ccc(F)cc1F	0.0625 µg/mL (≈ 0.133 µM)	32 µg/mL (≈ 68.2 µM)	0.125 µg/mL (≈ 0.266 µM)	0.0625 µg/mL (≈ 0.133 µM)	0.0312 µg/mL (≈ 0.0666 µM)	0.125 µg/mL (≈ 0.266 µM)
C[C@@H](N1Cc2sc(-c3cccnc3)cc2C1=O)[C@](O)(Cn1cncn1)c1ccc(F)cc1F	0.0156 µg/mL (≈ 0.0334 µM)	16 µg/mL (≈ 34.2 µM)	0.0156 µg/mL (≈ 0.0334 µM)	0.0156 µg/mL (≈ 0.0334 µM)	0.0156 µg/mL (≈ 0.0334 µM)	0.0156 µg/mL (≈ 0.0334 µM)

Source: ChEMBL document CHEMBL3616399, “Design, synthesis, and structure-activity relationship studies of novel thienopyrrolidone derivatives with strong antifungal activity against Aspergillus fumigates” (Eur J Med Chem, 2015)
